Values after ≈ are worked out from the molar mass of the structure shown. Active and inactive are the calls of the source. The rule behind the calls is not given here.
Tests used:
Staphylococcus aureus = assay: Antibacterial activity against Staphylococcus aureus assessed as inhibition of growth after 18 hrs by broth culture method; format: functional
How it was run: (§1)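 Broth dilution in 0.5 mL Sensitivity Test Broth, inoculated with 0.2 mL of a 10^-4 dilution of an 18-h broth culture. MIC read after 18-h incubation as the lowest concentration preventing growth.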

Escherichia coli = assay: Antibacterial activity against Escherichia coli assessed as inhibition of growth after 18 hrs by broth culture method; format: functional; how it was run: as §1
[1] = biological target: D-alanyl-D-alanine carboxypeptidase (Streptomyces sp. R61) (UniProt P15555); assay: Inhibition of Streptomyces R61 DD-carboxypeptidase using Ac2-L-Lys-D-Ala-D-Ala as substrate at 10 to 100 ug/ml
D-alanyl-D-alanine carboxypeptidase (Streptomyces sp. R61), sequence (P15555 whole entry): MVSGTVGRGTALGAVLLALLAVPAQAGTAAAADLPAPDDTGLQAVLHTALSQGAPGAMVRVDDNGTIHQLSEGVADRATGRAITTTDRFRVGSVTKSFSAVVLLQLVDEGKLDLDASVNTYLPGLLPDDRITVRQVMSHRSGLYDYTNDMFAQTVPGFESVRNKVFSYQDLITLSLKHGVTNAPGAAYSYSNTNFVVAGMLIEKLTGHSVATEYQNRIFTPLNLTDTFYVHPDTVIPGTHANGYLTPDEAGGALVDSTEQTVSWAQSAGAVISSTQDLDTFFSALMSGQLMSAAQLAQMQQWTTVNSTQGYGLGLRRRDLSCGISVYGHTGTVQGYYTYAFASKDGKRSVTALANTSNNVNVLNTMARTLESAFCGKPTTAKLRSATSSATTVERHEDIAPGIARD
How it was run: (§2)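 Enzymes tested for release of D-alanine, measured with D-amino acid oxidase. Compounds assayed at 10 and 100 μg/mL. Substrates: Ac2-L-Lys-D-Ala-D-Ala for the Streptomyces R61 enzyme; UDP-N-acetylmuramyl-L-alanyl-meso-diaminopimeloyl-D-alanyl-D-alanine for the B. stearothermophilus and S. typhimurium enzymes.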

[2] = biological target: T1, D-alanyl-D-alanine carboxypeptidase DacA (Geobacillus stearothermophilus) (UniProt Q05523); assay: Inhibition of Bacillus stearothermophilus DD-carboxypeptidase using UDP-N-acetylmuramyl-L-alanyl-meso-diaminopimeloyl-D-alanyl-D-alanine as substrate at 10 to 100 ug/ml; how it was run: as §2
T1 sequence (whole entry): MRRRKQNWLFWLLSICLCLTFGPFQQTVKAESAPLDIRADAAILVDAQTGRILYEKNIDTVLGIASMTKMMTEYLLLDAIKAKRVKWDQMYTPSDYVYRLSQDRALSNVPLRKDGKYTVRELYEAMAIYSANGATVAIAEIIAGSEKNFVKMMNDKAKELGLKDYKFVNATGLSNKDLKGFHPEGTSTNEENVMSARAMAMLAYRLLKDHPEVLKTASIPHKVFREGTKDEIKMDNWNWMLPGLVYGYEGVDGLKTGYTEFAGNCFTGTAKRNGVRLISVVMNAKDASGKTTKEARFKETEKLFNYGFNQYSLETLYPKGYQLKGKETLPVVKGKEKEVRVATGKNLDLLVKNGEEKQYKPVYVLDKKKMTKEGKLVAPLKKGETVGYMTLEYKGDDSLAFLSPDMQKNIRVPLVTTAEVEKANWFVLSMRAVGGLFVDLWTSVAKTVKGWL

[3] = test system: Salmonella enterica subsp. enterica serovar Typhimurium; assay: Inhibition of Salmonella typhimurium DD-carboxypeptidase using UDP-N-acetylmuramyl-L-alanyl-meso-diaminopimeloyl-D-alanyl-D-alanine as substrate at 10 to 100 ug/ml; how it was run: as §2

MIC (Staphylococcus aureus): 500 µg/mL (≈ 902 µM)
MIC (Escherichia coli): > 500 µg/mL
inhibition [1]: inactive
inhibition [2]: inactive
inhibition [3]: inactive
SMILES: CC(=O)NCCCC[C@H](NC(=O)CI)C(=O)N[C@H](C)C(=O)N[C@H](C)C(=O)OC(C)(C)C
